In brackets after ≈: the same amount, converted by molar mass.
Columns and labels:
[1] = aqueous solubility; format: physicochemical; conditions: water
[2] = test system: lung adenocarcinoma H441 cells; experiment: cell proliferation by hexosaminidase assay; format: cell-based, Human; conditions: 1 and 10 μM, 24–72 h
Method in brief: (§1)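 Cells seeded at 5×10^3/well, attached overnight, then exposed to the test compound for 24, 48 and 72 h. The compound was given from DMSO at 0.1% final DMSO in medium with 5% FBS, with DMSO-only controls. H441 were maintained in McCoy's 5A with 5% FBS. Panc-1 and MiaPaCa-2 were maintained in RPMI 1640 with 10% FBS. Readout was hexosaminidase: 7.5 mM p-nitrophenyl substrate solution (citrate, pH 5), 37°C 30 min, glycine/EDTA stop (pH 10.4), A405.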

[3] = format: in vivo, athymic nude rats; conditions: for route of clearance: images through 24 h
[4] = test system: xenograft Panc-1 tumors; experiment: mouse model of xenograft Panc-1 tumors; format: in vivo, athymic nude mice; conditions: 5 μg intraperitoneal daily for 3 weeks
Method in brief: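 Five-week-old male athymic nude mice received 1 × 10^6 Panc-1 cells in each flank. Once tumors reached about 500 mm3, the test compound was given intraperitoneally at 5 μg/injection daily for 3 weeks. Tumors were measured weekly by caliper, with volume = length × width × depth × 0.5236. Tumors were excised and weighed at sacrifice. n = 4 per group versus untreated control, significance at p < 0.05.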

[5] = test system: pancreatic cancer cells Panc-1; experiment: cell proliferation by hexosaminidase assay; format: cell-based; conditions: Panc-1 cells, 1 and 10 μM, 24–72 h
Method in brief: as §1

[6] = test system: pancreatic cancer cells MiaPaCa-2; experiment: cell proliferation by hexosaminidase assay; format: cell-based; conditions: MiaPaCa-2 cells, 1 and 10 μM, 24–72 h
Method in brief: as §1

[7] = Tc-99m-labeled EFAH, intravenous, rats, 24 h

Compound	solubility [1] [µg/mL]	anti-proliferative activity compared with EF24 [2]	injected dose accumulated in intestine [3, 7] [%]	injected dose accumulated in liver [3, 7]	route of clearance ([3]; intravenous, rats)	excised tumor weight ([4]; at necropsy, control about 2.5 g) [g]	mean tumor volume reduction ([4]; versus control) [%]	tumor weight decrease ([4]; versus control) [%]	anti-proliferative activity compared with EF24 [5]	anti-proliferative activity compared with EF24 [6]	accumulation of radiolabeled compound in tumor tissue ([3]; intravenous, rats with H441 xenograft, 24 h)	free Tc-99m radioactivity in rat urine by HPLC ([3]; urine collected after 30 min of injection)
O=C1C(=Cc2ccccc2F)CNCC1=Cc1ccccc1F [EF24, 3,5-Bis-(2-fluorobenzylidene)-4-piperidone, reference compound]	1200 (≈ 3.85 mM)	–	–	–	–	–	–	–	–	–	–	–
NNc1ccc(C(=O)NCCN2CC(=Cc3ccccc3F)C(=O)C(=Cc3ccccc3F)C2)cn1 [EFAH, N-{2-[3,5-Bis-(2-fluorobenzylidene)-4-oxo-piperidin-1-yl]-ethyl}-6-hydrazinonicotinamide]	3500 (≈ 7.15 mM)	as effective as EF24	~14.3	Approximately 23.7%	mostly eliminated by hepatobiliary route	0.45	79	82	as effective as EF24	as effective as EF24	–	–
Tc-99m-labeled N-{2-[3,5-Bis-(2-fluorobenzylidene)-4-oxo-piperidin-1-yl]-ethyl}-6-hydrazinonicotinamide [Tc-99m-EFAH]	–	–	–	–	clearance depended on hepatobiliary route	–	–	–	–	–	measurable, but little	no free Tc-99m radioactivity was found

Reference: PMC3272321 (Chemical biology & drug design, 2011)
